Screening results (PubChem)
Most compounds without a hit are left out; they make up all but 9.6% or so of the library.
Lmaj promast = reduces viability of Leishmania major promastigotes; resazurin fluorescence viability; inhibition, % at 10 µM; hit rate 9% among 200,000; in the data active = inhibition above about 50%;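 also: promastigotes grown with compound for 44 hours at 28 °C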
TNAP act hi DEA = TNAP (human) activation, high acceptor | purified TNAP, CDP-star luminescence, 1 M DEA, 30 min; active compounds read high; 0 = EDTA background, 1 = DMSO-only activity | activation factor at 20 µM | 200,000 tested, under 10 active | AID 1136;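 active = activation factor at least 2 at 20 µM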
Target sequence (P05186 whole entry, looked up): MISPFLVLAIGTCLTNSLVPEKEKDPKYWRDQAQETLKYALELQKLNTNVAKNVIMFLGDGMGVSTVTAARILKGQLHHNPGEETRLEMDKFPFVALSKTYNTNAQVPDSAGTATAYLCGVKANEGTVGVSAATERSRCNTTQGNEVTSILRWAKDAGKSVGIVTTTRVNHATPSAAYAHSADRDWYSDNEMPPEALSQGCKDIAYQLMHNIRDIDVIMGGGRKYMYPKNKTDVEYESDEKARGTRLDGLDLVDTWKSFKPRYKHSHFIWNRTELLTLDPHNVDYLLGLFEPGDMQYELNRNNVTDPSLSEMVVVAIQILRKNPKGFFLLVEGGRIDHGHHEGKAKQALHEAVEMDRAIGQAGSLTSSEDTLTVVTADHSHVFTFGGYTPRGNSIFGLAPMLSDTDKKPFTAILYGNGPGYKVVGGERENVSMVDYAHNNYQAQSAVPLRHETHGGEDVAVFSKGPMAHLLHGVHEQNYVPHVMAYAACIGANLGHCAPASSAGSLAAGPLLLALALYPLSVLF
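Assay system: human TNAP; Input: enzyme diluted 1/800 final; Reagent: CDP-star luminogenic substrate at 100 µM final; Timing: 30 min, room temperature; Signal: luminescence; Evaluation: TNAP activation factor scaled between EDTA and DMSO control wells.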
HCT116 PTEN-null = growth suppressors of cells with PTEN tumor suppressor deletion; HCT116 PTEN-null viability, CellTiter-Glo, 60 h; active compounds read low; hit rate 1.2% among 140,000; viability, % at 10 µM;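 active = viability at or below a set limit, 4 SD under the median of all tested compounds, cut at about 3.7% in these data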;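 also: PTEN knockout HCT116 line with beta catenin targeted HCT116 as companion control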
HCT116 bCat-KO = beta-catenin-lacking colon tumor cell growth suppression. HCT116 beta-catenin knockout viability, CellTiter-Glo, 60 h; active compounds read low. viability, % at 10 µM. hit rate 1.5% among 140,000. AID 818;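 active = viability at or under a set limit, the compound median less 4 SD, cut at about 6% in these data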
TNAP inh hi DEA = TNAP (human) inhibition, high acceptor. AID 1135. P05186. inhibition, % at 20 µM. hit rate 0.03% among 200,000. purified TNAP, CDP-star luminescence, 1 M DEA;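 active = over 50% inhibition of tissue-nonspecific alkaline phosphatase at 20 µM in the single-dose screen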
TNAP inh no acc = TNAP (human) inhibition, acceptor-free conditions; P05186; inhibition, % at 20 µM; purified TNAP, CDP-star luminescence, 30 min; hit rate 0.26% among 200,000;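 active = tissue-nonspecific alkaline phosphatase inhibition above about 50% at 20 µM in the single-dose screen, limit read from the data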
Numbers stand for hits; . = inactive; / = not tested or not shown.

SMILES	Lmaj promast	TNAP act hi DEA	HCT116 PTEN-null	HCT116 bCat-KO	TNAP inh hi DEA	TNAP inh no acc
CC(=O)Nc1ccc(NC(=O)c2c(C)nn(-c3ccccc3)c2Cl)cc1C	.	.	/	/	.	.
CCN(CC)S(=O)(=O)c1ccc(N2CCOCC2)c(NC(=O)Cc2ccc(Cl)cc2)c1	50	.	.	.	.	.
O=C(CCCN1C(=O)c2cccc3cccc(c23)C1=O)N1CCN(c2ccccc2O)CC1	70	.	.	.	.	.
CCC(C)(C)NC(=O)/C=C/c1ccc(OC)c(S(=O)(=O)N2CCOCC2)c1	.	.	.	.	.	.
O=C(O)c1cn(Cc2ccccc2Cl)c2ccc(S(=O)(=O)N3CCOCC3)cc2c1=O	.	.	/	/	.	.
O=C(/C=C/c1ccccc1O)c1ccc(Cl)cc1	100	.	/	/	.	.
CCCOC(=O)c1ccc(NC(=O)C(=O)NCC2CCCO2)cc1 (centres undefined)	55	.	.	.	.	.
O=C(CN1CCCCC1)Nc1cccc(Oc2ccccc2)c1	.	.	.	.	.	.
CCN(CC)CCOc1ccc(/C(=C(/Cl)c2ccccc2)c2ccccc2)cc1	100	.	/	/	.	.
O=C(C1=C(O)C(=O)N(Cc2cccnc2)C1c1ccccn1)c1cccs1 (centres undefined)	.	.	/	/	.	.
COc1ccc(NC(=O)CC2S/C(=N\c3nccs3)N(C)C2=O)cc1 (centres undefined)	.	.	/	/	.	.
CC(NC(=O)/C(=C/c1cccc([N+](=O)[O-])c1)NC(=O)c1ccco1)C(=O)O (centres undefined)	55	.	.	.	.	.
C/C(=N\NC(=O)c1ccc(COc2ccccc2)cc1)c1ccncc1	.	.	/	/	.	.
CCOC(=O)c1ccc[n+](CC(=O)Nc2cc(C(F)(F)F)ccc2Cl)c1	.	.	/	/	.	.
FC(F)(F)c1cccc(Cc2noc(CN3CCCC(CN4CCCC4)C3)n2)c1 (centres undefined)	.	.	/	/	.	.
Cc1cc(NC(=S)Nc2cccc3ccccc23)n[nH]1	.	.	/	/	.	.
CC(=O)c1c(N2CCN(Cc3ccccc3)CC2)nc(=S)n(Cc2ccccc2)c1C	63	.	.	.	.	.
COc1ccc(C)cc1NC(=O)C(OC(=O)CNC(=O)c1ccc(Br)cc1)c1ccccc1 (centres undefined)	52	.	.	.	.	.
CSc1ccc(CN2CCCC(CNC(=O)c3ccc(F)cc3)C2)cc1 (centres undefined)	84	.	/	/	.	.
O=C(Cc1nn[nH]n1)c1ccccc1O	.	.	.	.	.	.
O=C(NC(NC(=S)Nc1ccccc1Cl)C(Cl)(Cl)Cl)c1cccc(Cl)c1 (centres undefined)	.	.	2.7	5.6	.	.
S=c1nc(-c2sccc2OCc2ccc(Cl)cc2Cl)[nH][nH]1	.	.	/	/	.	.
CN(C)CCCOc1ccc(C(C)(C)c2ccccc2)cc1	100	.	.	.	.	.
Cc1ccc(C)c2[nH]c(=O)c(C(c3nnnn3C3CCCC3)N3CCOCC3)cc12 (centres undefined)	.	.	.	.	.	.
Cc1nn(-c2ccc3nnc(Br)n3n2)c(C)c1Br	.	.	.	.	.	.
SMILES	Lmaj promast	TNAP act hi DEA	HCT116 PTEN-null	HCT116 bCat-KO	TNAP inh hi DEA	TNAP inh no acc
C#CCn1cc(/C=N/NC(=O)COc2cccc3cccnc23)c2ccccc21	57.5	.	.	.	.	.
O=S(=O)(N/N=C\c1cccnc1)c1ccccc1	.	.	.	.	.	.
Cn1nccc1C(=O)OCC(=O)Nc1nc(-c2ccccc2)cs1	.	.	.	.	.	.
c1csc(C(c2nnnn2C2CCCCC2)N2CCN(c3nc4ccccc4s3)CC2)c1 (centres undefined)	93	.	.	.	.	.
COc1cc(/C=N/NC(=O)c2cccc(S(=O)(=O)N3CCCCC3)c2)cc(Br)c1O	.	.	/	/	.	.
COc1ccc2c(c1)C(=O)[C@H](O)[C@@H](c1ccc(OC)c(Br)c1)O2	98.8	.	.	.	.	.
COc1c(C)cc(C(=O)C2CCCN(Cc3cnc(N4CCOCC4)s3)C2)cc1C (centres undefined)	100	.	/	/	.	.
CCn1c(SCc2ccc([N+](=O)[O-])cc2)nnc1C(C)NC(=O)c1ccc(C)cc1 (centres undefined)	.	.	.	.	.	.
COc1ccc(N(CC(=O)Nc2ccc3c(c2)OCO3)S(=O)(=O)c2ccc(C)cc2)cc1OC	63	.	/	/	.	.
Cn1c(=O)n(C)c2cc([N+](=O)[O-])c(N3CCN(S(=O)(=O)c4ccc(C(C)(C)C)cc4)CC3)cc21	70.2	.	.	.	.	.
COc1ccc(C(=O)C2CCCN(C3Cc4ccccc4C3)C2)c(OC)c1 (centres undefined)	94	.	/	/	.	.
O=C(O)C1CCN(c2ccccc2[N+](=O)[O-])CC1	.	.	/	/	.	.
O=C(COc1c(Br)cc(Br)c2cccnc12)N1CCCCC1	.	.	/	/	.	.
O=C(Nc1ccccc1)Nc1cccc(-c2cn3cccnc3n2)c1	.	.	/	/	.	.
O=C(CNC(=O)c1ccccc1)N/N=C/c1ccc([N+](=O)[O-])s1	100	.	/	/	.	.
Cc1ccc(NC(=O)CCCN2C(=S)NC(C)(C)CC2C)cc1 (centres undefined)	.	.	/	/	.	.
Fc1ccc(NC(=S)NC23CN4CN(CN(C4)C2)C3)cc1	.	.	.	.	.	.
O=C(Nc1cccc(C(F)(F)F)c1)C(=O)N1CCCCC1	.	.	/	/	.	.
Cc1ccc(C2=Nc3ccccc3N=C(c3ccc([N+](=O)[O-])cc3)C2)c(O)c1	.	.	.	.	.	.
CCOc1ccc(CCNC(=O)COC(=O)c2ccc(OC)c(OC)c2OC)cc1OCC	66	.	/	/	.	.
CCCCNC(=O)c1cc(-c2ccc(OC)c(OC)c2)on1	.	.	.	.	.	.
Cc1ccc(N(CCC#N)C(=O)CCl)cc1C	79	.	.	.	.	.
COc1ccc(F)cc1C(=O)C1CCCN(Cc2cnc(N3CCCC3)s2)C1 (centres undefined)	.	.	/	/	.	.
CCN(CC)Cc1ccccc1Sc1ccccc1	94	.	.	.	.	.
COc1ccc(CCNC(=O)c2cc(C(=O)c3cc(C)ccc3O)cn(CCc3ccc(OC)cc3)c2=O)cc1	96	.	.	.	.	.
CCOc1c(Cl)cc(CNCc2ccncc2)cc1OC	84	.	/	/	.	.
C/C(CC(=O)Nc1ccc([N+](=O)[O-])cc1)=N/NC(=O)C1CC12CCC2 (centres undefined)	.	.	/	/	.	.
O=C(CCCCCN1C(=O)c2cccc3cccc(c23)C1=O)NCCO	.	.	/	/	.	.
